pIC50: −log10 of the molar value. Active and inactive are the calls of the source. The calls are words filed in the database; no cut-off is given here.

The values that follow come from ChEMBL document CHEMBL1828563, “Synthesis and biological evaluation of 3-(1H-imidazol- and triazol-1-yl)-2,2-dimethyl-3-[4-(naphthalen-2-ylamino)phenyl]propyl derivatives as small molecule inhibitors of retinoic acid 4-hydroxylase (CYP26)” (J Med Chem, 2011).

Series [1] addresses T1, Cytochrome P450 26A1 (Homo sapiens, UniProt O43174).
T1 sequence (O43174 whole entry): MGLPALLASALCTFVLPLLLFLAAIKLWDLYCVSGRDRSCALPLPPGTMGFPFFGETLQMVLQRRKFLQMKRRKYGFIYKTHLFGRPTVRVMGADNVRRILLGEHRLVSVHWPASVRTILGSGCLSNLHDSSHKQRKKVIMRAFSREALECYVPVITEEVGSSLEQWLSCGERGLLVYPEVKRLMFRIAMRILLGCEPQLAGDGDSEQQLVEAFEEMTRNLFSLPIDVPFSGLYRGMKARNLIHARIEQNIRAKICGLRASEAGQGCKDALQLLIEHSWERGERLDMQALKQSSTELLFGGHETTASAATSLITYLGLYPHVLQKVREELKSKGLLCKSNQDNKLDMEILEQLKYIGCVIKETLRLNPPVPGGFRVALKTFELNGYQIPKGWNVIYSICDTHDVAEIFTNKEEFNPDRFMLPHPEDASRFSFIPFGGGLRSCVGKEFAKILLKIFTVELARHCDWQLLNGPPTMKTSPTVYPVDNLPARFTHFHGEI
Put plainly: Inhibition of human CYP26A1 assessed using [11,12-3H]ATRA as substrate by scintillation counting. The method in brief: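 CYP26 source: microsomes from MCF-7 cells pretreated 24 h with ATRA to induce CYP26, isolated by differential centrifugation. 50 μg microsomal protein in 50 mM Tris pH 7.4, 150 mM KCl, 10 mM MgCl₂, 0.02% BSA, 2 mM NADPH, 10 nM ATRA plus 0.1 μCi ³H-ATRA. Inhibitor 1–1000 nM, 1 h at 37 °C. Acetonitrile quench, retinoids resolved on C18 HPLC.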

Another series has as its target CYP2C19 (Homo sapiens, UniProt P33261). Put plainly: Inhibition of CYP2C19 in human liver microsomes at 0.4 uM. Type of series: ADME, Microsome. Background: Liver microsomes are a subcellular fraction often used to study metabolism.
A further series relates to SH-SY5Y. Put plainly: Increase in CYP26A1 mRNA expression in human SH-SY5Y cells at 1 uM after 72 hrs by RT-PCR analysis in the presence of 0.1 uM all-trans-retinoic acid. Type of series: functional. In short, it runs like this:
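SH-SY5Y cells grown in RPMI 1640 with 10% FCS and 2 mM L-glutamine. Treated 72 h with 0.1 μM ATRA plus inhibitor at 1 μM; inhibitors in ethanol diluted in medium. Total RNA reverse transcribed for TaqMan real-time PCR of CYP26A1, normalized to β-actin. Fold increase relative to cells given […]; mean ± SD, n = 6.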

The target in the next series is T2, CYP1A2 (Homo sapiens, UniProt P05177).
T2 sequence (P05177 whole entry): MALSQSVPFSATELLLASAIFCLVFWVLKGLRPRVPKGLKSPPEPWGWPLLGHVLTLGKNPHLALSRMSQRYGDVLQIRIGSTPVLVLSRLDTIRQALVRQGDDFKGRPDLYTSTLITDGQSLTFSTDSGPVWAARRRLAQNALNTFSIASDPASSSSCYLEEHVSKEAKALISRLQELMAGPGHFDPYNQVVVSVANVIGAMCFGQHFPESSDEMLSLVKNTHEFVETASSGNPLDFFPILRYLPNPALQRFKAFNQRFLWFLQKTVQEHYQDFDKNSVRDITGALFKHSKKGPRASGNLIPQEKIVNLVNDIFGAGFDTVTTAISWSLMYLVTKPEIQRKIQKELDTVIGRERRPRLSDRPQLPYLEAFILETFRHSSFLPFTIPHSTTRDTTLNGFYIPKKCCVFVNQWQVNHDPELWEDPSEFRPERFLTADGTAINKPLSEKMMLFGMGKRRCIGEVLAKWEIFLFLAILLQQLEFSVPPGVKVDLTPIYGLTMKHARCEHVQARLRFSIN
Put plainly: Inhibition of CYP1A2 in human liver microsomes at 0.4 uM. Type of series: ADME, Microsome.

The next series concerns the target CYP2C9 (Homo sapiens, UniProt P11712). Put plainly: Inhibition of CYP2C9 in human liver microsomes at 0.4 uM. The class given is ADME, Microsome.
The target of another series is CYP2D6 (Homo sapiens, UniProt P10635). Put plainly: Inhibition of CYP2D6 in human liver microsomes at 0.4 uM. The class given is ADME, Microsome.
Chain of CYP2D6 (P10635 whole entry): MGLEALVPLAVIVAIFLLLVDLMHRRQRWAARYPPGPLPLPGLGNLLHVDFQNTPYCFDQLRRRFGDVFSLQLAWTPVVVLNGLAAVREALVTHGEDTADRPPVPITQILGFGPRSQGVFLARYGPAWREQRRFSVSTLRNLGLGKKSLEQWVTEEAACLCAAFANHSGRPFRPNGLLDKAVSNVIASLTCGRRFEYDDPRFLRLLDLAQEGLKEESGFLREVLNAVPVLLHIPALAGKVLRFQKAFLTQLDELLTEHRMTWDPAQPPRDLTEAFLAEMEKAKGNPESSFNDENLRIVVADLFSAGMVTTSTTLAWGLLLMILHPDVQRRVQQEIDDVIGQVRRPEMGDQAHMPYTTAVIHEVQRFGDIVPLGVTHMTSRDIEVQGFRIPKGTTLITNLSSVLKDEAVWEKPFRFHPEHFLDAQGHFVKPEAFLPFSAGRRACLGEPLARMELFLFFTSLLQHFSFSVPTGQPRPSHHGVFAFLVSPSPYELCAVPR
In the next series the target is CYP3A4 (Homo sapiens, UniProt P08684). Put plainly: Inhibition of CYP3A4 in human liver microsomes at 0.4 uM. Type of series: ADME, Microsome.
Chain of CYP3A4 (P08684 whole entry): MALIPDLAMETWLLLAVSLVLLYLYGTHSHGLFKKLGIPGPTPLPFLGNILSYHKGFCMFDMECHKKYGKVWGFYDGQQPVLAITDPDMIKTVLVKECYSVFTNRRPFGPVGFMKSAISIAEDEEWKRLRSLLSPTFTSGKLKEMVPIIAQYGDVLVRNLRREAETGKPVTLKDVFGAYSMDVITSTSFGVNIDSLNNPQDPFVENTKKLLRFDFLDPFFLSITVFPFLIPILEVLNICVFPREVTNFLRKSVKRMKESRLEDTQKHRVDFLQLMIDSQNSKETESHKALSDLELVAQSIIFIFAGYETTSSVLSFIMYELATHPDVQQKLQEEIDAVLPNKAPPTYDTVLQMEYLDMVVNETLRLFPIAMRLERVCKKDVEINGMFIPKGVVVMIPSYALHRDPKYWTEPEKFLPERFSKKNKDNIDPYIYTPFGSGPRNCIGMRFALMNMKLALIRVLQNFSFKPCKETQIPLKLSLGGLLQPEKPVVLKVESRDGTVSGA
For the next series, the target named is Cytochrome P450 2D6 (Homo sapiens, UniProt P10635). Put plainly: Inhibition of CYP2D6 in human liver microsomes. The class given is ADME, Microsome.
Chain of Cytochrome P450 2D6 (P10635 whole entry): as the sequence (P10635 whole entry) above
The target of the next series is Cytochrome P450 3A4 (Homo sapiens, UniProt P08684). Put plainly: Inhibition of CYP3A4 in human liver microsomes. The class given is ADME, Microsome.
Chain of Cytochrome P450 3A4 (P08684 whole entry): as the sequence (P08684 whole entry) above
The target in another series is T3, Cytochrome P450 1A2 (Homo sapiens, UniProt P05177).
T3 sequence (P05177 whole entry): T2 sequence (P05177 whole entry)
Put plainly: Inhibition of CYP1A2 in human liver microsomes. The class given is ADME, Microsome.

The next series has as its target Cytochrome P450 2C9 (Homo sapiens, UniProt P11712). Put plainly: Inhibition of CYP2C9 in human liver microsomes. The class given is ADME, Microsome.
The next series deals with Cytochrome P450 2C19 (Homo sapiens, UniProt P33261). Put plainly: Inhibition of CYP2C19 in human liver microsomes. Type of series: ADME, Microsome.
Chain of Cytochrome P450 2C19 (P33261 whole entry): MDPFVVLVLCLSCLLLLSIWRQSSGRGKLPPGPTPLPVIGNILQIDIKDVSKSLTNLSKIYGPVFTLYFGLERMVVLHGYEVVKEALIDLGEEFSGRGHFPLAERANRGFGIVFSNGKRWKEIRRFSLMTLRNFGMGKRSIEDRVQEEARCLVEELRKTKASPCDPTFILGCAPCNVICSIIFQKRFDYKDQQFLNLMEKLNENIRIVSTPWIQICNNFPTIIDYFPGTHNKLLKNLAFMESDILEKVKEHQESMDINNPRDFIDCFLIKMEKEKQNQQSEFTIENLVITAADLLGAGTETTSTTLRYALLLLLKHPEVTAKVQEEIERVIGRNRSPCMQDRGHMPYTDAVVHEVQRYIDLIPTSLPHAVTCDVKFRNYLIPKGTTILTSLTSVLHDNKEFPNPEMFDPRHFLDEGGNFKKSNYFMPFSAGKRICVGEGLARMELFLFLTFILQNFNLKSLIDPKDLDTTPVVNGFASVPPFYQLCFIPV
The nature of series [2]: Half-life in human liver microsomes. Type of series: ADME, Microsome.
Series [3] concerns the target T1, Cytochrome P450 26A1. Put plainly: Inhibition of CYP26 in human MCF-7 cell microsomes.

Chain of CYP2C19 (P33261 whole entry): as above
Chain of Cytochrome P450 2C9 (P11712 whole entry): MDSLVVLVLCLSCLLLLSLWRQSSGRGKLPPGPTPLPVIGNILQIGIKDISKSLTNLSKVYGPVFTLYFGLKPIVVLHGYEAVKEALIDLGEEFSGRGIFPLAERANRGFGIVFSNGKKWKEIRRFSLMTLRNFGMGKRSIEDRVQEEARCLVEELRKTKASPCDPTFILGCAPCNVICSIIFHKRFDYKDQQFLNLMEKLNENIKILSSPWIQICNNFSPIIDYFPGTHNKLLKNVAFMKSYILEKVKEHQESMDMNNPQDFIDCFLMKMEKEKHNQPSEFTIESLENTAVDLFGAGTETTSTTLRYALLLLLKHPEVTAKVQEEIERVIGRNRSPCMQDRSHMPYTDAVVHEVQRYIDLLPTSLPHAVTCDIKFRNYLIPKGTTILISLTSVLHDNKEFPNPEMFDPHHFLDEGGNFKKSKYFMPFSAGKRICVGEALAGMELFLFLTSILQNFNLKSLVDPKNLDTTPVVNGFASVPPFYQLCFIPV
Chain of CYP2C9 (P11712 whole entry): as above

As for `CNC(=O)C(C)(C)C(c1ccc(Nc2ccc3ccccc3c2)cc1)n1cncn1` (stereo unspecified), the pIC50 at Cytochrome P450 26A1 [1] is 6.46.

`CNC(=O)C(C)(C)C(c1ccc(Nc2ccc3ccccc3c2)cc1)n1ccnc1` (stereo unspecified): the inhibition at 0.4 µM against CYP2C19 came to 14%; against CYP1A2, 15%; at CYP2C9, 45%; at CYP2D6, 13%; against CYP3A4, 86%. In the series on SH-SY5Y, the outcome was Active. The compound further gave a pIC50 at Cytochrome P450 26A1 [1] of 7.92.

For the compound `CC(C)(C(=O)OCc1ccccc1)C(c1ccc(Nc2ccc3ccccc3c2)cc1)n1ccnc1` (stereo unspecified), the pIC50 against Cytochrome P450 26A1 [1] was 6.40.

With `CCCCOC(=O)C(C)(C)C(c1ccc(Nc2ccc3ccccc3c2)cc1)n1ccnc1` (stereo unspecified), the negative logarithm of the IC50 (pIC50) against Cytochrome P450 26A1 [1] is 6.70.

Regarding `CN(C)C(=O)C(C)(C)C(c1ccc(Nc2ccc3ccccc3c2)cc1)n1ccnc1` (stereo unspecified), the inhibition at 0.4 µM stood at 21% against CYP2C19; 11% on CYP1A2; 52% against CYP2C9; 29% against CYP2D6; 95% at CYP3A4. For the same compound, the pIC50 against Cytochrome P450 26A1 [1] is 7.12.

In the case of `COC(=O)C(C)(C)C(c1ccc(Nc2ccc3ccccc3c2)cc1)n1cncn1` (stereo unspecified), the inhibition at 0.4 µM against CYP2C19 was 16%; on CYP1A2 it was 10%; against CYP2C9, 38%; on CYP2D6, -2%; against CYP3A4 it was 22%. The pIC50 against Cytochrome P450 2D6 was 5.74; on Cytochrome P450 3A4 it was 6.48; on Cytochrome P450 1A2 it was 4.96; on Cytochrome P450 2C9, 4.67; at Cytochrome P450 2C19, 5.50; on Cytochrome P450 26A1 [1], 9.46. Besides, on Cytochrome P450 26A1 [3], the negative logarithm of the IC50 (pIC50) was 9.52. In addition, the “fold change (FC)” value in the series with SH-SY5Y is listed as 5.2. For the same compound, in series [2], the half-life came to 3.73 h.

Consider `CC(C)(C(N)=O)C(c1ccc(Nc2ccc3ccccc3c2)cc1)n1ccnc1` (stereo unspecified), for which the “fold change (FC)” value in the series on SH-SY5Y was 4.1. Further, the pIC50 on Cytochrome P450 26A1 [1] was 7.30.

`CC(C)OC(=O)C(C)(C)C(c1ccc(Nc2ccc3ccccc3c2)cc1)n1ccnc1` (stereo unspecified) had a pIC50 against Cytochrome P450 26A1 [1] of 6.54.

`COC(=O)C(C)(C)C(c1ccc(Nc2ccc3ccccc3c2)cc1)n1ccnc1` (stereo unspecified): in the series with SH-SY5Y, the result was Active. The compound also gave a negative logarithm of the IC50 (pIC50) against Cytochrome P450 2C9 of 5.10. This compound displayed a half-life in [2] of 5.02 h.

`CCCCCOC(=O)C(C)(C)C(c1ccc(Nc2ccc3ccccc3c2)cc1)n1ccnc1` (stereo unspecified): on Cytochrome P450 26A1 [1], the negative-log IC50 (pIC50) is 6.85.

Compound `CC(C)(C(=O)O)C(c1ccc(Nc2ccc3ccccc3c2)cc1)n1ccnc1` (stereo unspecified) had a pIC50 against Cytochrome P450 26A1 [1] of 6.52.

For `COc1ccc2cc(Nc3ccc(C(n4ccnc4)C(C)(C)CO)cc3)ccc2c1` (stereo unspecified), the “fold change (FC)” value in the series on SH-SY5Y came out at 3.7. In addition, on Cytochrome P450 26A1 [1], the pIC50 was 7.40.

For the compound `CC(C)NC(=O)C(C)(C)C(c1ccc(Nc2ccc3ccccc3c2)cc1)n1ccnc1` (stereo unspecified), the negative logarithm of the IC50 (pIC50) on Cytochrome P450 26A1 [1] is 6.92.

Compound `CC(C)(C(=O)O)C(c1ccc(Nc2ccc3ccccc3c2)cc1)n1cncn1` (stereo unspecified) gave a pIC50 at Cytochrome P450 26A1 [1] of under 6.00.

As for `CCOC(=O)C(C)(C)C(c1ccc(Nc2ccc3ccccc3c2)cc1)n1ccnc1` (stereo unspecified), the inhibition at 0.4 µM at CYP2C19 was found to be 30%; against CYP1A2 it was 20%; at CYP2C9 it was 43%; at CYP2D6, 15%; on CYP3A4, 61%. For the same compound, the “fold change (FC)” value with SH-SY5Y amounted to 5.8. On Cytochrome P450 26A1 [1], this compound gave a pIC50 of 9.46.

On Cytochrome P450 26A1 [1], `c1ccc(C(c2ccc(Nc3ccc4ccccc4c3)cc2)n2ccnc2)cc1` (stereo unspecified) showed a pIC50 of 6.30.

As to `C[C@H]([C@@H](c1ccc(Nc2nc3ccccc3s2)cc1)n1ccnc1)N(C)C`, the pIC50 at Cytochrome P450 2C9 was 4.96.

A word on the pIC50: it is the negative decadic logarithm of the IC50, by convention in mol/L. One may read the inhibition as the drop in the measured response relative to a control, in per cent. As usually defined, the half-life is the time in which the quantity being followed falls by half. The low end stands for fast loss, the high end for slow loss.
